# RGS4 act = RGS4 potentiation or activation; HEK293 M3R/inducible RGS4, carbachol calcium flux Fluo4; active compounds read low; B-score at 10 µM; actives 0.92% (n = 310,000); AID 463111;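 active = B-score of the integrated calcium signal more than 4 SD below the library mean, with starting fluorescence not abnormally high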;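 note: negative B-score means reduced calcium response which marks RGS4 activation or potentiation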
#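 Assay system: HEK293 FlpIn-TREx cells, stable M3R, doxycycline-inducible RGS4 / Probe or stimulus: carbachol, ECmax concentration / Times: overnight RGS4 induction, 30 min dye load 37 °C, 20 min compound RT / Signal: kinetic calcium fluorescence imaging with Fluo4-AM dye, 2 µM / Measure: Agonist-evoked peak-minus-minimum fluorescence over baseline, integrated ratio, B score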
# MrgX1 agonist = agonists of human MrgX1 receptor; Q96LB2; MrgX1-HEK293 cells, Fluo-4 calcium fluorescence, agonist mode; active compounds read high; B-score at 10 µM; actives 0.44% (n = 310,000); AID 588627;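 active = calcium response B-score plate-corrected fluorescence ratio at least 3 library SD, with starting fluorescence B-score inside 5 SD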
# Target sequence (Q96LB2 whole entry, looked up): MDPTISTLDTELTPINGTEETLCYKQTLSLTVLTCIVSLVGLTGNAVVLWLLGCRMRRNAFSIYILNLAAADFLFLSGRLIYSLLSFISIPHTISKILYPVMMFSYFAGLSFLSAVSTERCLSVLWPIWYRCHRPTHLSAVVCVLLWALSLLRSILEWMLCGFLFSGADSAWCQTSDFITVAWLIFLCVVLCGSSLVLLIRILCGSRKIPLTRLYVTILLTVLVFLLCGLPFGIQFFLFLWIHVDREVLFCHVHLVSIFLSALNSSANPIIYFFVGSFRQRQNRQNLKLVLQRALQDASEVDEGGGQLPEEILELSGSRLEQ
#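 times = overnight plating, then 30 min 37 °C plus 30 min room-temperature dye loading | assay system = stable human MrgX1 HEK293 cell line | input = fifteen thousand cells per well | signal = kinetic calcium dye fluorescence, Fluo-4 NW | dosing = compound delivered in addition one of three | read-out = B-scored fluorescence response ratio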
# RGS4 inh = inhibitors of human RGS4. P49798. HEK293 M3R/RGS4 inducible, Fluo-4 calcium flux; active compounds read high; triggered by carbachol at its EC20. B-score at 10 µM. actives 0.45% (n = 310,000). AID 463165;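 active = B-score, a plate-corrected calcium signal, over three deviations above library mean, with baseline fluorescence within five deviations of library mean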;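 note: RGS4 expression induced by doxycycline in cells with stable M3 receptor; B-score is computed from the integrated fluorescence ratio over baseline after carbachol; higher B-score means a larger calcium signal and so more RGS4 inhibition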
# Target sequence (P49798 whole entry, looked up): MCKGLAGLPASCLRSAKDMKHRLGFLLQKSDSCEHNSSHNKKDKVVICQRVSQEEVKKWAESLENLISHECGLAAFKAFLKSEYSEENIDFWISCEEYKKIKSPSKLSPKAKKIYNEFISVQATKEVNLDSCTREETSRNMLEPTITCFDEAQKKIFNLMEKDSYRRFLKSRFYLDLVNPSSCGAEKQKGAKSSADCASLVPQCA
# MrgX1 PAM = allosterically activates human MrgX1 receptor signaling | Q96LB2 | MrgX1-HEK293, Fluo-4 calcium flux, FDSS; active compounds read high | B-score at 10 µM | actives 0.63% (n = 310,000) | AID 588675;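 active = plate-corrected calcium response at least 3 library SD above typical, normal starting fluorescence, not activating the receptor alone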;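 note: compound read alongside a low EC10 to EC30 dose of BAM8-22 agonist; peak minus trough fluorescence over baseline measured at the second addition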
# MrgX1 antag = blocks BAM8-22 activation of human MrgX1 receptor; MRGX1-HEK293 calcium flux, Fluo-4, BAM8-22 antagonism; active compounds read low; B-score at 10 µM; actives 1.3% (n = 310,000);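 active = calcium-response B-score plate-corrected more than 3 library SD below zero, starting fluorescence within 5 deviations, no agonist response on first addition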;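 note: peak minus trough fluorescence over baseline after final BAM8-22 challenge near maximal dose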
# MrgX1 antag conf = reconfirmed antagonist of human MrgX1 receptor signaling | shares compounds with MrgX1 antag | MrgX1-HEK293, BAM8-22 calcium flux, Fluo-4; active compounds read low | actives 19% (n = 2,300) | remaining BAM8-22 calcium response % of control (active compounds read low), % at 10 µM;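 active = remaining agonist calcium response no higher than 100% minus 3 SD of agonist-only control wells, with starting fluorescence near control levels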;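 note: agonist BAM8-22 given at a near maximal EC90 to ECmax level; peak minus minimum fluorescence divided by baseline after agonist addition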
# HEK293 Ca flux = activity in parental HEK293 cells lacking MrgX1 | shares compounds with MrgX1 antag | Fluo-4 calcium fluorescence, FDSS | fluorescence ratio F(max-min)/F0 at 10 µM | actives 2% (n = 4,000) | AID 624111;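 active = duplicate-averaged calcium fluorescence ratio at least three times the standard deviation of buffer wells, a nonspecific response in parental cells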
# HEK293 Ca counter = MrgX1 allosteric activator counter-screen hit in parental HEK293 cells; shares compounds with MrgX1 antag; fluorescence ratio F(max-min)/F0 at 10 µM; actives 0.4% (n = 4,000); parental HEK293 calcium flux, Fluo-4 fluorescence ratio; active compounds read high;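 active = calcium fluorescence ratio, averaged over duplicates, at least 3 SD of the buffer-well ratio, meaning a nonspecific response in receptor-free cells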;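 note: untransfected parental HEK293 lacking MrgX1 used as counterscreen for MrgX1 allosteric activators; fluorescence change taken during the second addition on a kinetic imager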
# HEK293 Ca cntr2 = activity in parental HEK293 cells lacking MrgX1 receptor; AID 624115; Fluo-4 calcium fluorescence (FDSS); active compounds read high; fluorescence ratio F(max-min)/F0 at 10 µM; actives 8.7% (n = 4,000); shares compounds with MrgX1 antag;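 active = calcium fluorescence ratio at least three times the spread of buffer wells, meaning a non-specific response in parental cells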
# Numbers without * were called inactive; i = inactive; · = no result given. Sampled rows, rich in hits. Any-hit rate of the full collection: about 3.5%.
SMILES,RGS4 act,MrgX1 agonist,RGS4 inh,MrgX1 PAM,MrgX1 antag,MrgX1 antag conf,HEK293 Ca flux,HEK293 Ca counter,HEK293 Ca cntr2
CC(=O)Cc1nsc(NC(=O)c2ccccc2Cl)n1,i,i,i,i,i,·,·,·,·
CCCc1nnc(NC(=O)CCC(=O)N2CCN(Cc3ccc(Cl)cc3)CC2)s1,i,i,i,i,i,·,·,·,·
COc1cc(C(=O)NCC2CCCN2S(=O)(=O)c2cccs2)cc(OC)c1OC (configuration not stated),i,i,i,i,-7.74*,i,i,i,i
Oc1ccccc1-c1nnc(SCCN2CCOCC2)n1Cc1ccccc1,i,i,i,i,-6.78*,i,i,i,i
CCCn1c(=N)n(CC(=O)c2cccs2)c2ccccc21,i,i,i,i,-4.65*,i,i,i,i
O=C(Cn1nnc(-c2ccccc2)n1)NNC(=O)c1ccco1,i,i,i,i,i,·,·,·,·
CC(Oc1ccc(Br)cc1)C(=O)Nc1ccc(S(=O)(=O)N(C)C2CCN(C)CC2)cc1 (configuration not stated),i,i,i,i,-16.4*,i,i,i,48.5*
CC(=O)Nc1ccc(Nc2nc(C)c([N+](=O)[O-])c(Nc3ccc(NC(C)=O)cc3)n2)cc1,i,i,i,i,-22.1*,82.2%*,i,i,i
Cc1cccc(N(CC(=O)NC2CCCCC2)C(=O)c2csnn2)c1,i,i,i,i,i,·,·,·,·
O=c1[nH]c2c(=O)[nH]cnc2nc1-c1ccccc1,i,i,i,i,i,·,·,·,·
CCCN(CCC)S(=O)(=O)c1ccc(C(=O)Nc2nc3c(s2)CCc2ccccc2-3)cc1,i,i,i,i,-5.2*,i,i,i,i
Cc1ccc(-c2csc(N(CC3CCCO3)C(=O)c3ccco3)n2)cc1 (configuration not stated),i,i,i,i,-4.7*,i,i,i,i
Nc1nc(Cl)nc2c1ncn2C1CC(O)C(CO)O1 (configuration not stated),i,i,i,i,-5.13*,i,i,i,i
Cc1cccc(N(CC(=O)NC2CCCCC2)C(=O)c2c(C)noc2C)c1,i,i,i,i,-6.55*,i,i,i,i
Clc1ccccc1N=C1NN=C(c2cccs2)CS1,i,i,i,i,i,·,·,·,·
COc1ccc(S(=O)(=O)NC(N)=NCCc2ccc(OC)c(OC)c2)cc1,i,i,i,i,-7.38*,i,i,i,i
COc1ccccc1CNC(=O)c1cc(C)nn1-c1ccccc1,i,i,i,i,i,·,·,·,·
Cc1cc(=O)oc2cc(OCC(=O)Nc3ccc(S(=O)(=O)N(C)C)cc3)ccc12,i,i,i,i,i,·,·,·,·
C=CCn1c(CC(=O)OC)csc1=Nc1ccc(C(C)=O)cc1,i,i,i,i,-5.19*,i,i,i,i
COC(=O)c1ccc2c(=O)n(CCCCCC(=O)NC(C)C)c(=O)[nH]c2c1,i,i,i,i,i,·,·,·,·
OCCCNc1cc(-c2ccnc(Nc3cccc(Cl)c3)n2)ccn1,i,i,i,i,-4.91*,59.8%*,i,i,i
O=c1c2ccccc2[nH]c(=S)n1CCCN1CCN(c2ccccc2)CC1,i,i,i,i,i,·,·,·,·
O=C(Nc1ccc(CN2CCOCC2)cc1)c1cc2ccccn2n1,i,i,i,i,-4.86*,i,i,i,i
COc1ccc(CCN(C(=O)c2cccc(F)c2)C2CC(=O)N(c3ccccc3)C2=O)cc1 (configuration not stated),i,i,i,i,i,·,·,·,·
COC(=O)Cc1cc(OC)c(OC)cc1S(=O)(=O)N(C)C,i,i,i,i,i,·,·,·,·
SMILES,RGS4 act,MrgX1 agonist,RGS4 inh,MrgX1 PAM,MrgX1 antag,MrgX1 antag conf,HEK293 Ca flux,HEK293 Ca counter,HEK293 Ca cntr2
Cc1ccc(C2C3=C(CCCC3=O)N=C3c4ccccc4C(=O)C32)cc1 (configuration not stated),i,i,i,i,-16.2*,i,i,i,i
O=[N+]([O-])c1cc(C(F)(F)F)ccc1NCCCCNS(=O)(=O)c1ccc(Cl)cc1,i,i,i,i,i,·,·,·,·
COc1ccc(N2CCN(C3CCCCC3NS(=O)(=O)c3ccc(Cl)cc3)CC2)cc1 (configuration not stated),i,i,i,i,-7.57*,i,i,i,i
CCOc1ccccc1N1CCN(C(=O)CCCN2C(=O)c3cccc4cccc(c34)C2=O)CC1,i,i,i,i,-5.47*,i,i,i,i
CCN(CC)CCN(C(=O)c1ccc2c(c1)CCCC2)c1nc2ccc(C)cc2s1,i,i,i,i,i,·,·,·,·
COc1cc(C2NC(=O)NC(C)=C2C(=O)OC(C)C)ccc1OC(=O)c1ccco1 (configuration not stated),i,i,i,i,i,·,·,·,·
Cc1cccc(NC(=O)C(=O)NCC2CCCN2S(=O)(=O)c2cccs2)c1C (configuration not stated),i,i,i,i,-5.48*,i,i,i,i
CC(C)C[C@@H](C(=O)NC1CCN(Cc2ccccc2)CC1)N1C(=O)N2CCc3c([nH]c4ccccc34)[C@@]2(C)C1=O,i,i,i,i,i,·,·,·,·
O=C(Cn1cc2c(n1)CCCC2)N1CCOCC1,i,i,i,i,-5.37*,i,i,i,i
O=C(c1cc(F)c(F)cc1Cl)N1CCOCC1,i,i,i,i,i,·,·,·,·
CC1Cc2ccccc2N1C(=O)c1ccc(N2CCCCC2)c([N+](=O)[O-])c1 (configuration not stated),i,i,i,i,-10.9*,i,i,i,i
CC(=O)N1CCN(C(c2ccccc2)c2ccccc2)CC1,i,i,i,i,i,·,·,·,·
CC(C)(C)OC(=O)NCc1ccc(CNC(=O)c2[nH]cnc2C(=O)NCC(=O)OCc2ccccc2)cc1,i,i,i,i,i,·,·,·,·

# From PubChem BioAssay
